Assay [1] has as its target Trypanothione reductase (Trypanosoma cruzi) (UniProt P28593). The experiment in a line: Natural log of the value in (uM) of inhibition constant was tested against Trypanothione Reductase.
The target is the same in assay [2]. In words: Percent Inhibition of trypanothione reductase activity at 57 uM concentration. In short, it runs like this: (§1)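 TR-catalysed reduction of trypanothione disulfide; the reaction rate was measured without inhibitor (r0) and with inhibitor (rinh). Percent inhibition = (r0 − rinh)/r0 × 100. Measured percentages carry an error of about 10%.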
For assay [3] the target is unchanged. The experiment in a line: Percent Inhibition of trypanothione reductase activity at 5.7 uM concentration. In short, it runs like this:
as §1

The target is the same in assay [4]. In words: Percent Inhibition of trypanothione reductase activity at 28.5 uM concentration. In short, it runs like this:
as §1

Sequence of Trypanothione reductase (Trypanosoma cruzi) (P28593 whole entry, looked up): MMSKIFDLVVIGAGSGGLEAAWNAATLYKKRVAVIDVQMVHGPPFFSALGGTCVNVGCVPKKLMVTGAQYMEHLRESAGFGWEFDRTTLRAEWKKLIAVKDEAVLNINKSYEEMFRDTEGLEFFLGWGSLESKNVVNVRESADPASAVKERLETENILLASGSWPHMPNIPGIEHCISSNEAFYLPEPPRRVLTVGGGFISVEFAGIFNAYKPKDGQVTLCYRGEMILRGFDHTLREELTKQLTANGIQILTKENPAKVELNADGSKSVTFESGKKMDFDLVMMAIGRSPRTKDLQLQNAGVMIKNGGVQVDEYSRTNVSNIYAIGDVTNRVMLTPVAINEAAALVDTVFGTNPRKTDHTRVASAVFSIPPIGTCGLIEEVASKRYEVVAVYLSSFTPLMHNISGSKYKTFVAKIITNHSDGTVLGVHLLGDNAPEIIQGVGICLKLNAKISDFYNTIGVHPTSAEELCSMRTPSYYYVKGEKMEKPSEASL

As for `Cc1ccc(Sc2ccc(Cl)cc2NCCCN2CCN(C)CC2)cc1`, the Natural log of inhibition constant (Ki in uM) in assay [1] was determined as 3.33.
On the same count and under the same terms, then `NCCCNCCCNC1=C(c2c[nH]c3ccccc23)C(=O)NC1=O`, with 0.91; and `Clc1ccc(Sc2ccccc2NCCN2CCCC2)cc1`, with 5.08; and `CN1CCN(CCCNc2cc(Cl)ccc2Sc2ccc(Cl)cc2)CC1`, with 4.04.
On the same count and under the same terms, then `NCCN(CCN)CCCNc1cc(Cl)ccc1Sc1ccccc1`, with 1.5.
On to `COc1cc(CC2NCCc3c2[nH]c2ccccc32)ccc1O` (stereo not drawn), for which the figures for the inhibition in assay [2], in assay [3] and in assay [4] were 27%, 0% and 13%, respectively.
Take `Cc1ccc(Sc2ccc(F)cc2)c(NCCCN2CCN(C)CC2)c1`: the Natural log of inhibition constant (Ki in uM) in assay [1] was 5.35.
In the case of `Cc1cc(-c2ccccc2)nnc1NCCN1CCOCC1`, the inhibition turned out to be 12% in assay [2], 18% in assay [3] and 16% in assay [4].
In the same order, the values of `NCCC1CCN(Cc2ccccc2)CC1` are 0%, 0% and 0%.
In the case of `Fc1ccc(C(CCCN2CCNCC2)c2ccc(F)cc2)cc1`, the inhibition in assay [2] worked out at 18%; in assay [3] it was 0%; in assay [4], 9%.
In turn, `Cc1ccc(Sc2ccc(C)cc2NCCCN2CCN(C)CC2)cc1` came in with a Natural log of inhibition constant (Ki in uM) in assay [1] of 4.38.
Regarding `Cc1cccc(C)c1OCC(O)CN1CCNCC1` (stereo not drawn), the inhibition turned out to be 7% in assay [2], 0% in assay [3] and 0% in assay [4].
For the compound `Clc1ccc(Sc2ccccc2)c(NCCCN2CCCC2)c1`, the Natural log of inhibition constant (Ki in uM) in assay [1] was determined as 3.78.
In assay [1], `NCCNCCCNc1cc(Cl)ccc1Sc1ccccc1` gave a Natural log of inhibition constant (Ki in uM) of 3.
As for `NCCc1ccc(Oc2ccccc2)cc1`, the inhibition in assay [2], in assay [3] and in assay [4] was 0% in each case.
In the case of `CN1CCN(CCCCNc2ccccc2Sc2cccc(NCCCCCNc3cccc(Sc4ccccc4NCCCCN4CCN(C)CC4)c3)c2)CC1`, the Natural log of inhibition constant (Ki in uM) in assay [1] worked out at 1.
On the same count and under the same terms, then `NCCCNCCCCNCCCNC(=O)CCc1ccc(O)c(O)c1`, with 4.44; and `O=C(/C=C/c1ccc(O)c(O)c1)NCCCNCCCCNCCCNC(=O)/C=C/c1ccc(O)c(O)c1`, with 2.77.
For `Clc1ccc(Sc2ccccc2)c(NCCN2CCCCC2)c1`, the Natural log of inhibition constant (Ki in uM) in assay [1] turned out to be 6.55.
Take `Clc1ccc(Sc2ccccc2)c(NCCCN2CCCCC2)c1`: the Natural log of inhibition constant (Ki in uM) in assay [1] was found to be 3.95.
As to `Clc1ccc(C(c2ccccc2)N2CCNCC2)cc1` (stereo not drawn), the results for the inhibition in assay [2], in assay [3] and in assay [4] were 40%, 0% and 30%, respectively.
Compound `COc1ccc(CCC(=O)NCCCNCCCCN)cc1` had a Natural log of inhibition constant (Ki in uM) in assay [1] of 5.82.
In assay [1], `CN(C)CCNc1ccccc1Sc1ccc(Cl)cc1` showed a Natural log of inhibition constant (Ki in uM) of 4.38.
Same read-out and setting: the result for `Clc1ccc(Sc2ccc(Cl)cc2NCCN2CCCCC2)cc1` reads 6.9.
In assay [1], `COc1ccc(/C=C/C(=O)N2CCCN(CCCCN)C2)cc1` displayed a Natural log of inhibition constant (Ki in uM) of 5.01.
The same measure, in the same setting: then `CN(C)CCNc1cc(Cl)ccc1Sc1ccccc1`, with 4.38.
The same measure, in the same setting: then `c1ccc(Sc2ccccc2NCCCN2CCCC2)cc1`, with 4.73; and `CC(=O)c1ccc(Sc2ccc(Cl)cc2NCCCN2CCN(C)CC2)cc1`, with 2.94.
On the same count and under the same terms, the result for `COc1ccc(/C=C/C(=O)NCCCCN2CCCN(C(=O)/C=C/c3ccc(OC)cc3)C2)cc1` reads 5.01.
The compound `CCN(CC)CCNc1cc(Cl)ccc1Sc1ccccc1` came in with a Natural log of inhibition constant (Ki in uM) in assay [1] of 6.21.
Same read-out and setting: then `Clc1ccc(Sc2ccc(Cl)cc2NCCCN2CCCC2)cc1`, with 4.06.
Take `N#Cc1ccc(C2NCCc3c2[nH]c2ccccc32)cc1` (stereo not drawn): the inhibition in assay [2], in assay [3] and in assay [4] was 0% throughout.
For `CN1CCN(CCCNc2cc(Cl)ccc2Sc2cc(Cl)ccc2Cl)CC1`, the Natural log of inhibition constant (Ki in uM) in assay [1] amounted to 3.4.
On the same count and under the same terms, then `CN1CCN(CCCNc2cc(Cl)ccc2Sc2ccc(F)cc2)CC1`, with 4.74.
On to `C[C@@H]1CN(CCCn2c3ccccc3c3ccccc32)C[C@H](C)N1`, for which the inhibition stood at 23% in assay [2], 10% in assay [3] and 15% in assay [4].
`NCCCCNCCCNC(=O)CCc1ccc(O)c(O)c1` showed a Natural log of inhibition constant (Ki in uM) in assay [1] of 4.68.
On to `Cc1ccc(Sc2ccccc2NCCCN2CCN(C)CC2)cc1`, for which the Natural log of inhibition constant (Ki in uM) in assay [1] is 4.17.
Same read-out and setting: the result for `CN1CCN(CCCNc2cc(Cl)ccc2Sc2ccccc2)CC1` reads 3.3; that for `CN(C)c1ccc(C(c2ccc(N(C)C)cc2)c2ccc(N(C)C)cc2)cc1`, 1.6.
On the same count and under the same terms, then `CN1CCN(CCNc2cc(Cl)ccc2Sc2ccc(Cl)cc2)CC1`, with 3.85.
On the same count and under the same terms, the result for `CN1CCN(CCNc2ccccc2Sc2ccc(Cl)cc2)CC1` reads 4.38; that for `O=C(CCc1ccc(O)c(O)c1)NCCCCNCCCNC(=O)CCc1ccc(O)c(O)c1`, 2.01.
For `CN(C)CCCC(CN)(c1ccccc1)c1ccccc1`, the inhibition in assay [2] worked out at 36%; in assay [3], 0%; in assay [4], 9%.
In assay [1], `COc1ccc(/C=C/C(=O)NCCCNCCCCN)cc1` had a Natural log of inhibition constant (Ki in uM) of 5.6.
`CNCCC=C1c2ccccc2CCc2ccccc21`: the inhibition in assay [2] worked out at 25%; in assay [3], 0%; in assay [4], 0%.
Regarding `CCN(CC)CCCNc1cc(Cl)ccc1Sc1ccccc1`, the Natural log of inhibition constant (Ki in uM) in assay [1] is 3.74.
The same measure, in the same setting: then `CN1CCN(CCNc2cc(Cl)ccc2Sc2ccccc2)CC1`, with 3.68; and `Clc1ccc(Sc2ccccc2)c(NCCN2CCCC2)c1`, with 4.34.
Take `CCC(C)(C)c1ccc(OCCCCN)c(C(C)(C)CC)c1`: the inhibition in assay [2], in assay [3] and in assay [4] was 0% in each case.
In assay [1], `Clc1ccc(Sc2ccc(Cl)cc2NCCCN2CCCCC2)cc1` yielded a Natural log of inhibition constant (Ki in uM) of 4.09.
Consider `NCc1ccccc1Sc1ccccc1CO`, for which the inhibition in assay [2] is 31%; in assay [3], 0%; in assay [4], 0%.
The compound `CN(C)CCNc1cc(Cl)ccc1Sc1ccc(Cl)cc1` yielded a Natural log of inhibition constant (Ki in uM) in assay [1] of 3.91.

(Values after ChEMBL document CHEMBL1130101, “A virtual screening approach applied to the search for trypanothione reductase inhibitors” (J Med Chem, 1997).)
